Experimental data taken from paper PMC6911349 (Drug Design, Development and Therapy, 2019).
Counter-ions that a name gives are not always drawn.

Assays:
Pheretima posthuma = assay: Anthelmintic study
How it was run: (§1)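 P. posthuma (7–9 cm) collected from muddy soil; A. galli taken from domestic chicken intestine. Test compound suspended in distilled water with Tween 80 at 10, 20 and 40 mg. 25 mL per Petri dish, six worms per dish. […] Paralysis and death times recorded.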

Ascaridia galli = assay: Anthelmintic study
How it was run: as §1

ABTS anti-radicals study = assay: ABTS anti-radicals study
How it was run: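 ABTS (7 mM) combined with […] and held in the dark at 25 °C for 12–16 h to form radicals. Diluted in 0.01 M phosphate buffer, pH 7.4, to A734 of 0.70. 300 µL test compound solution added to 3.0 mL radical solution; decrease in absorbance recorded. Ascorbic acid as reference.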

H2O2 anti-radicals study = assay: H2O2 anti-radicals study
How it was run: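 2 mM H2O2 in 50 mM phosphate buffer, pH 7.4, mixed with 0.1 mL test compound at various concentrations. Absorbance at 230 nm read against blank after 10 min; H2O2 scavenging calculated from absorbance.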

[1] = DPPH radical scavenging assay
How it was run: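 Test compound dilutions of 62.50–1000 µg/mL; 0.1 mL of each added to 3.0 mL DPPH in methanol. Incubated 30 min, then absorbance read at 517 nm. % scavenging = [(A0–A1)/A0]×100, where A0 is control and A1 is test absorbance. Ascorbic acid as reference.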

[2] = target: butyrylcholinesterase (BChE) (Equus caballus, UniProt P81908); assay: Butyrylcholinesterase inhibitory assay; type: biochemical, equine
Chain of butyrylcholinesterase (BChE) (P81908 whole entry): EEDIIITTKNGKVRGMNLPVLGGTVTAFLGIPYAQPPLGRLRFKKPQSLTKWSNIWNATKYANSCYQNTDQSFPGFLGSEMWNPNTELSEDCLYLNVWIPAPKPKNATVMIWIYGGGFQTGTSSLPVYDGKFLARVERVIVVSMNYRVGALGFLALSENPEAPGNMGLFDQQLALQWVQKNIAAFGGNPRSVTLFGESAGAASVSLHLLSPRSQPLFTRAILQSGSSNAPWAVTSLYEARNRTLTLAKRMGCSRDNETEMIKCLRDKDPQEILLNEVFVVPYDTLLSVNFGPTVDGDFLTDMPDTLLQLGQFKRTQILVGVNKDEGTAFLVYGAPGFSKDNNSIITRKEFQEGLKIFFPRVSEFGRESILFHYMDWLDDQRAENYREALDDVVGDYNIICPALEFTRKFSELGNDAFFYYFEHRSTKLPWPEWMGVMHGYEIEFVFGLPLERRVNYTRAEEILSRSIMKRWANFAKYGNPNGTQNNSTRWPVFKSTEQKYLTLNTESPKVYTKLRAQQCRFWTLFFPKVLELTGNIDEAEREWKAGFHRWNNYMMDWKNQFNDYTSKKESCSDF

[3] = 40 mg/mL, listed as albendazole

SMILES: CCCSc1ccc2nc(NC(=O)OC)[nH]c2c1 [Alb, Albendazole, reference compound]
- Pheretima posthuma Death Time (Pheretima posthuma; 10 mg/mL): 48.70 ± 2.06 min
- Pheretima posthuma Paralysis Time (Pheretima posthuma; 10 mg/mL): 09.08 ± 1.56 min
- Pheretima posthuma Death Time (Pheretima posthuma; 20 mg/mL): 39.33 ± 1.54 min
- Pheretima posthuma Paralysis Time (Pheretima posthuma; 20 mg/mL): 07.24 ± 1.38 min
- Pheretima posthuma Death Time (Pheretima posthuma; 40 mg/mL): 28.92 ± 2.68 min
- Pheretima posthuma Paralysis Time (Pheretima posthuma; 40 mg/mL): 04.67 ± 0.57 min
- Pheretima posthuma Death Time (Pheretima posthuma; [3]): 28.92 min
- Pheretima posthuma Paralysis Time (Pheretima posthuma; [3]): 4.67 min
- Ascaridia galli Death Time (Ascaridia galli; 10 mg/mL): 36.32 ± 1.36 min
- Ascaridia galli Paralysis Time (Ascaridia galli; 10 mg/mL): 11.26 ± 2.81 min
- Ascaridia galli Death Time (Ascaridia galli; 20 mg/mL): 32.56 ± 1.93 min
- Ascaridia galli Paralysis Time (Ascaridia galli; 20 mg/mL): 09.45 ± 1.63 min
- Ascaridia galli Death Time (Ascaridia galli; 40 mg/mL): 25.68 ± 3.62 min
- Ascaridia galli Paralysis Time (Ascaridia galli; 40 mg/mL): 07.18 ± 1.74 min

SMILES: O=C1O[C@H]([C@@H](O)CO)C(O)=C1O [Ascorbic acid, ascorbic acid, reference compound]
- ABTS IC50 value (ABTS anti-radicals study): 18.04 µg/mL
- ABTS % Inhibition (Mean±SEM) (ABTS anti-radicals study; 62.5 µg/mL): 59.12±0.34%
- ABTS % Inhibition (Mean±SEM) (ABTS anti-radicals study; 125 µg/mL): 64.47±0.49%
- ABTS % Inhibition (Mean±SEM) (ABTS anti-radicals study; 250 µg/mL): 69.75±0.14%
- ABTS % Inhibition (Mean±SEM) (ABTS anti-radicals study; 500 µg/mL): 76.59±0.30%
- ABTS % Inhibition (Mean±SEM) (ABTS anti-radicals study; 1000 µg/mL): 81.85±0.18%
- H2O2 IC50 value (H2O2 anti-radicals study): 29.73 µg/mL
- H2O2 % Inhibition (Mean±SEM) (H2O2 anti-radicals study; 62.5 µg/mL): 56.67±1.67%
- H2O2 % Inhibition (Mean±SEM) (H2O2 anti-radicals study; 125 µg/mL): 61.33±1.33%
- H2O2 % Inhibition (Mean±SEM) (H2O2 anti-radicals study; 250 µg/mL): 68.85±1.85%
- H2O2 % Inhibition (Mean±SEM) (H2O2 anti-radicals study; 500 µg/mL): 74.67±0.67%
- H2O2 % Inhibition (Mean±SEM) (H2O2 anti-radicals study; 1000 µg/mL): 78.00±1.15%
- DPPH IC50 value [1]: 11.39 µg/mL
- DPPH % Inhibition (Mean±SEM) ([1]; 62.5 µg/mL): 61.35±0.18%
- DPPH % Inhibition (Mean±SEM) ([1]; 125 µg/mL): 66.20±0.15%
- DPPH % Inhibition (Mean±SEM) ([1]; 250 µg/mL): 73.42±0.11%
- DPPH % Inhibition (Mean±SEM) ([1]; 500 µg/mL): 78.62±0.17%
- DPPH % Inhibition (Mean±SEM) ([1]; 1000 µg/mL): 83.53±0.20%

SMILES: COc1ccc2c3c1O[C@H]1C[C@@H](O)C=C[C@@]31CCN(C)C2 [Galanthamine, Galanthamine hydrobromide, reference compound]
- inhibition at 62.5 µg/mL ([2]; read-out: Butyrylcholinesterase (BChE) Percent Inhibition (Mean±SEM), 62.5 μg/mL): 71.4%
- inhibition at 125 µg/mL ([2]; read-out: Butyrylcholinesterase (BChE) Percent Inhibition (Mean±SEM), 125 μg/mL): 78.6%
- inhibition at 250 µg/mL ([2]; read-out: Butyrylcholinesterase (BChE) Percent Inhibition (Mean±SEM), 250 μg/mL): 82.8%
- inhibition at 1000 µg/mL ([2]; read-out: Butyrylcholinesterase (BChE) Percent Inhibition (Mean±SEM), 1000 μg/mL): 95%
